Measured values: ChEMBL document CHEMBL4342526, “Exploration of the Structural Space in 4(3H)-Quinazolinone Antibacterials” (J Med Chem, 2020)
Converted amounts (≈) assume the structure as drawn. One block for each compound: values may come before it. The source made the active and inactive calls. The rule behind the calls is not given here.

Assays:
Staphylococcus aureus [1] = test: Antibacterial activity against Staphylococcus aureus ATCC 29213 measured after 16 to 20 hrs by microdilution method; type: functional
Summary of the method: (§1)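 CLSI broth microdilution: two-fold serial dilutions in triplicate in cation-adjusted Mueller–Hinton broth with 2% NaCl, inoculum 5 × 10^5 CFU/mL, incubated at 37 °C for 16–20 h. MIC is the lowest concentration preventing visible growth.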

Enterococcus faecium = test: Antibacterial activity against Enterococcus faecium NCTC 7171 measured after 16 to 20 hrs by microdilution method; type: functional; summary of the method: as §1
Bacillus licheniformis = test: Antibacterial activity against Bacillus licheniformis ATCC 12759 measured after 16 to 20 hrs by microdilution method; type: functional; summary of the method: as §1
Streptococcus pneumoniae = test: Antibacterial activity against Streptococcus pneumoniae ATCC 49619 measured after 16 to 20 hrs by microdilution method; type: functional; summary of the method: as §1
Staphylococcus aureus [2] = test: Antibacterial activity against multi-drug resistant mecA-positive Staphylococcus aureus ATCC 27660 measured after 16 to 20 hrs by microdilution method; type: functional
Summary of the method: (§2)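 CLSI broth microdilution; two-fold serial compound dilutions in triplicate in cation-adjusted Mueller–Hinton broth with 2% NaCl, inoculum 5 × 10^5 CFU/mL; 37 °C for 16–20 h; MIC = lowest concentration with no visible growth.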

Staphylococcus aureus [3] = test: Bactericidal activity against methicillin resistant Staphylococcus aureus NRS70 infected in ICR mouse model of neutropenic thigh infection assessed as log reduction in bacterial count in thigh at 20 mg/kg, sc administered at 8 hrs interval for 3 times starting from 1 hr post infection and measured 24 hrs post infection; type: functional
Summary of the method: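 Female ICR mice (6–8 weeks, 20–25 g) made neutropenic with cyclophosphamide 200 mg/kg ip at 4 and 1 days pre-infection; 0.1 mL NRS70 at 1 × 10^6 CFU/mL in brain heart infusion injected into right thigh; drug in 10% DMSO/90% water sc every 8 h ×3 from 1 h post-infection; thigh CFU counted at 24 h; n = 8/group; mean ± SEM, one-way ANOVA with Tukey test.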

Staphylococcus aureus [4] = test: Antibacterial activity against clindamycin/erythromycin/spectinomycin-resistant mec-positive Staphylococcus aureus NRS70 measured after 16 to 20 hrs by microdilution method; type: functional; summary of the method: as §2
Staphylococcus aureus [5] = test: Antibacterial activity against Staphylococcus aureus ATCC 29213 measured after 16 to 20 hrs in presence of bovine serum albumin by microdilution method; type: functional
Summary of the method: (§3)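 S. aureus ATCC29213 MIC was run by CLSI microdilution in cation-adjusted Mueller–Hinton broth plus 2% NaCl, with and without 0.5% bovine serum albumin. Compounds were two-fold serially diluted in triplicate, inoculum was 5 × 10^5 CFU/mL, and plates were incubated at 37 °C for 16–20 h. The endpoint was the lowest concentration with no visible growth.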

[6] = molecular target: T1, MecA (Staphylococcus aureus) (UniProt Q7DHH4); test: (§4) Binding affinity to PBP2a in clindamycin/erythromycin/spectinomycin-resistant mec-positive Staphylococcus aureus NRS70 assessed potentiation of piperacillin and tazobactam-induced bactericidal activity by measuring log reduction in bacterial count at 0.5 times MIC measured after 12 hrs by time-kill assay
T1 sequence (whole entry): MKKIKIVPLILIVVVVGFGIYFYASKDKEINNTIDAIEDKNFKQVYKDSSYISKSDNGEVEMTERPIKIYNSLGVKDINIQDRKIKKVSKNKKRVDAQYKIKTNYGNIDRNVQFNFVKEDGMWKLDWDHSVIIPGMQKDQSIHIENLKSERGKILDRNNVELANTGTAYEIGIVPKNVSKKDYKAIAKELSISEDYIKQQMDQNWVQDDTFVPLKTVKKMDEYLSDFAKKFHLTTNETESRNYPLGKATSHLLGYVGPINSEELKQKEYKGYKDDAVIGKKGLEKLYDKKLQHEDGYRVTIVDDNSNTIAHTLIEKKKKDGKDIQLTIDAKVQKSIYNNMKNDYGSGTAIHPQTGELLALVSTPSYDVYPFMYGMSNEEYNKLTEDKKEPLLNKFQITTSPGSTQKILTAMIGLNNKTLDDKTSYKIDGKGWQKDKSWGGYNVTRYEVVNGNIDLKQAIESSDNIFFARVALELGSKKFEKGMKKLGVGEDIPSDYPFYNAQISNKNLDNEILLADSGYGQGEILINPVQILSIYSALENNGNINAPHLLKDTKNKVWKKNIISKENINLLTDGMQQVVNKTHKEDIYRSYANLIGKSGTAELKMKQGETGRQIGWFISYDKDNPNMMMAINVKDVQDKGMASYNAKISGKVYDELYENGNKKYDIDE

Enterococcus faecalis = test: Antibacterial activity against Enterococcus faecalis ATCC 29212 measured after 16 to 20 hrs by microdilution method; type: functional; summary of the method: as §1
[7] = Elimination half life in ICR mouse at 10 mg/kg, iv by UV-UPLC analysis; type: ADME, organism-based; conditions: ICR, in vivo, read-out: beta t1/2
Summary of the method: (§5)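 Female ICR mice, 6–8 weeks old, 20–25 g. Each received 50 μL by tail-vein injection (5 or 10 mg/kg) of a filter-sterilized 2 or 4 mg/mL solution in 20% DMSO/10% Tween-80/70% water. Terminal blood was collected and plasma harvested by centrifugation. Plasma was precipitated with acetonitrile containing internal standard, and the supernatant was analyzed by C18 UPLC with UV detection at 285 nm.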

Staphylococcus aureus [8] = test: Antibacterial activity against multi-drug resistant mec-positive Staphylococcus aureus USA300 measured after 16 to 20 hrs by microdilution method; type: functional; summary of the method: as §2
Staphylococcus aureus [9] = test: Bacteriostatic activity against clindamycin/erythromycin/spectinomycin-resistant mec-positive Staphylococcus aureus NRS70 assessed as log reduction in bacterial count at 0.5 to 16 times MIC by time-kill assay; type: functional
[10] = molecular target: T1, MecA (Staphylococcus aureus); test: as §4, with “measuring” for “measuring log”, “24” for “12”
[11] = Volume of distribution in ICR mouse at 10 mg/kg, iv by UV-UPLC analysis; type: ADME, organism-based; conditions: in vivo; summary of the method: as §5
Bacillus cereus = test: Antibacterial activity against Bacillus cereus ATCC 13061 measured after 16 to 20 hrs by microdilution method; type: functional; summary of the method: as §1
Staphylococcus aureus [12] = test: Selectivity ratio of MIC for Staphylococcus aureus ATCC 29213 in presence of bovine serum albumin to MIC for Staphylococcus aureus ATCC 29213 in absence of bovine serum albumin; type: functional; summary of the method: as §3
HeLa = test: Cytotoxicity against human HeLa cells assessed as reduction in cell viability measured after 16 hrs by XTT assay; type: cell-based
Summary of the method: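 HeLa cells (ATCC CCL-2), run in triplicate. Viability was read by XTT, and IC50 was obtained by nonlinear regression.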

Clostridioides difficile = test: Antibacterial activity against Clostridium difficile ATCC 43255 measured after 16 to 20 hrs by microdilution method; type: functional
Staphylococcus aureus [13] = test: Antibacterial activity against multi-drug resistant mecA-positive Staphylococcus aureus NRS119 measured after 16 to 20 hrs by microdilution method; type: functional; summary of the method: as §2
[14] = test system: Staphylococcus epidermidis; test: Antibacterial activity against Staphylococcus epidermidis ATCC 35547 measured after 16 to 20 hrs by microdilution method; type: functional; summary of the method: as §2
[15] = Elimination half life in ICR mouse at 10 mg/kg, po administered via gavage by UV-UPLC analysis; type: ADME, organism-based; conditions: in vivo, read-out: beta t1/2 (converted)

MIC (Staphylococcus aureus [1]): 8 µg/mL (≈ 16.4 µM)
MIC (Enterococcus faecium): 16 µg/mL (≈ 32.9 µM)
SMILES: N#Cc1ccc(/C=C/c2nc3ccccc3c(=O)n2-c2cccc(NC(=O)CCc3cnc[nH]3)c2)cc1

SMILES: N#Cc1ccc(/C=C/c2nc3ccccc3c(=O)n2-c2cccc(C(=O)O)c2)cc1
MIC (Bacillus licheniformis): > 128 µg/mL
MIC (Streptococcus pneumoniae): 16 µg/mL (≈ 40.7 µM)
MIC (Staphylococcus aureus [2]): 2 µg/mL (≈ 5.08 µM)
log(activity) (Staphylococcus aureus [3]): 0.67
MIC (Staphylococcus aureus [4]): 2 µg/mL (≈ 5.08 µM)
MIC (Staphylococcus aureus [5]): 8 µg/mL
log(activity) [6]: > 3
MIC (Enterococcus faecalis): > 128 µg/mL
half-life [7]: > 20 h
MIC (Staphylococcus aureus [8]): 0.5 µg/mL (≈ 1.27 µM)
MIC (Staphylococcus aureus [1]): 2 µg/mL (≈ 5.08 µM)
log(activity) (Staphylococcus aureus [9]): <3
Activity [10]: inactive
Vd [11]: 0.3 L/kg
MIC (Bacillus cereus): > 128 µg/mL
selectivity ratio (Staphylococcus aureus [12]): <=4
IC50 (HeLa): 173 µg/mL (≈ 440 µM)
MIC (Clostridioides difficile): 128 µg/mL (≈ 325 µM)
MIC (Staphylococcus aureus [13]): 1 µg/mL (≈ 2.54 µM)
MIC [14]: 1 µg/mL (≈ 2.54 µM)
half-life [15]: > 20 h
